In ChEMBL document CHEMBL2016568, “Bromophenols as inhibitors of protein tyrosine phosphatase 1B with antidiabetic properties” (Bioorg Med Chem Lett, 2012):

Columns and labels:
[1] = molecular target: T1, Tyrosine-protein phosphatase non-receptor type 1 (Homo sapiens) (UniProt P18031); assay: Inhibition of GST-tagged human recombinant PTB1B using pNPP as substrate at 5 ug/ml after 3 mins
T1 sequence (whole entry): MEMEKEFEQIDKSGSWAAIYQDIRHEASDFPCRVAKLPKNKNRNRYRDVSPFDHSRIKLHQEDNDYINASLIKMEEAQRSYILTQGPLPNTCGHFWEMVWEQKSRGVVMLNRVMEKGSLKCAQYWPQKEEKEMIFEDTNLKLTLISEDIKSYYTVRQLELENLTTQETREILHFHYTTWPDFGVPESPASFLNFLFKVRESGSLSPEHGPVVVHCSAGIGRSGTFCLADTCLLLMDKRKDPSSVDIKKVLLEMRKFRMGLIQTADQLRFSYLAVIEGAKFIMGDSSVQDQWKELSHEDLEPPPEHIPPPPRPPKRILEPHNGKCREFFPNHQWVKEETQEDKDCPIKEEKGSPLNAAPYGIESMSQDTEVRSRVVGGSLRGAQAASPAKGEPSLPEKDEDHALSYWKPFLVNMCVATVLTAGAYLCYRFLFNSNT

[2] = molecular target: T1, Tyrosine-protein phosphatase non-receptor type 1 (Homo sapiens); assay: Inhibition of GST-tagged human recombinant PTB1B using pNPP as substrate at 20 ug/ml after 3 mins
[3] = molecular target: T2, Tyrosine-protein phosphatase non-receptor type 1 (Homo sapiens, UniProt P18031); assay: Inhibition of GST-tagged human recombinant PTB1B using pNPP as substrate after 3 mins
T2 sequence (P18031 whole entry): T1 sequence (whole entry)

Mus musculus [4] = assay: Antihyperglycemic activity in C57BL/Ks db/db mouse assessed as reduction of plasma glucose level at 50 mg/kg, po after 2 to 6 weeks by glucometer relative to control; format: functional; design: scale not given: the % may be the effect or the level left
Summary of the method: (§1)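 db/db mice (C57BL/Ks, 10 weeks old, n = 8 per group) given compound orally in 0.5% sodium carboxymethyl cellulose for six weeks, with a vehicle model group. Postprandial blood glucose read weekly by glucometer. Baseline, 2-week and 6-week values given as mean ± SD. Percent decrease reported at 6 weeks, with statistics against the model group.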

Mus musculus [5] = assay: Antihyperglycemic activity in C57BL/Ks db/db mouse assessed as reduction of glycosylated hemoglobin level using HbA1c reagent at 50 mg/kg, po after 2 to 6 weeks relative to control; format: functional; design: scale not given: the % may be the effect or the level left
Summary of the method: (§2)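 HbA1c measured in C57BL/Ks db/db mice (n = 8 per group, 10 weeks old at start). Mice received oral doses suspended in 0.5% sodium carboxymethyl cellulose for six weeks, alongside a vehicle-treated model group. Results given as mean ± SD, compared against the model group.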

Mus musculus [6] = assay: Antidyslipidemic activity in C57BL/Ks db/db mouse assessed as reduction of triacylglycerol level at 50 mg/kg, po after 2 weeks (reference value: 1.24 +/- 0.12 mmol/L); format: functional
Mus musculus [7] = assay: Antidyslipidemic activity in C57BL/Ks db/db mouse assessed as reduction of triacylglycerol level at 50 mg/kg, po after 6 weeks (reference value: 1.56 +/- 0.17 mmol/L); format: functional
Mus musculus [8] = assay: Antidyslipidemic activity in C57BL/Ks db/db mouse assessed as reduction of total cholesterol level at 50 mg/kg, po after 2 weeks (reference value: 9.8 +/- 0.7 mmol/L); format: functional
Mus musculus [9] = assay: Antidyslipidemic activity in C57BL/Ks db/db mouse assessed as reduction of total cholesterol level at 50 mg/kg, po after 6 weeks (reference value: 9.2 +/- 1.2 mmol/L); format: functional
Mus musculus [10] = assay: Toxicity in C57BL/Ks db/db mouse at 25 to 50 mg/kg, po after 2 to 6 weeks; format: organism-based; design: route oral; details: in vivo
Mus musculus [11] = assay: Antihyperglycemic activity in C57BL/Ks db/db mouse assessed as reduction of plasma glucose level at 25 mg/kg, po after 2 to 6 weeks by glucometer relative to control; format: functional; design: scale not given: the % may be the effect or the level left; summary of the method: as §1
Homo sapiens [12] = species on record: Homo sapiens; assay: Selectivity ratio of IC50 for SHP1 to IC50 for GST-tagged human recombinant PTB1B
Mus musculus [13] = assay: Antidyslipidemic activity in C57BL/Ks db/db mouse assessed as reduction of triacylglycerol level at 25 mg/kg, po after 6 weeks (reference value: 1.56 +/- 0.17 mmol/L); format: functional
Mus musculus [14] = assay: Antihyperglycemic activity in C57BL/Ks db/db mouse assessed as reduction of glycosylated hemoglobin level using HbA1c reagent at 25 mg/kg, po after 2 to 6 weeks relative to control; format: functional; design: scale not given: the % may be the effect or the level left; summary of the method: as §2
[15] = molecular target: Receptor-type tyrosine-protein phosphatase F (Homo sapiens, UniProt P10586); assay: Inhibition of LAR using OMFP as substrate after 3 mins
Sequence of Receptor-type tyrosine-protein phosphatase F (P10586 whole entry): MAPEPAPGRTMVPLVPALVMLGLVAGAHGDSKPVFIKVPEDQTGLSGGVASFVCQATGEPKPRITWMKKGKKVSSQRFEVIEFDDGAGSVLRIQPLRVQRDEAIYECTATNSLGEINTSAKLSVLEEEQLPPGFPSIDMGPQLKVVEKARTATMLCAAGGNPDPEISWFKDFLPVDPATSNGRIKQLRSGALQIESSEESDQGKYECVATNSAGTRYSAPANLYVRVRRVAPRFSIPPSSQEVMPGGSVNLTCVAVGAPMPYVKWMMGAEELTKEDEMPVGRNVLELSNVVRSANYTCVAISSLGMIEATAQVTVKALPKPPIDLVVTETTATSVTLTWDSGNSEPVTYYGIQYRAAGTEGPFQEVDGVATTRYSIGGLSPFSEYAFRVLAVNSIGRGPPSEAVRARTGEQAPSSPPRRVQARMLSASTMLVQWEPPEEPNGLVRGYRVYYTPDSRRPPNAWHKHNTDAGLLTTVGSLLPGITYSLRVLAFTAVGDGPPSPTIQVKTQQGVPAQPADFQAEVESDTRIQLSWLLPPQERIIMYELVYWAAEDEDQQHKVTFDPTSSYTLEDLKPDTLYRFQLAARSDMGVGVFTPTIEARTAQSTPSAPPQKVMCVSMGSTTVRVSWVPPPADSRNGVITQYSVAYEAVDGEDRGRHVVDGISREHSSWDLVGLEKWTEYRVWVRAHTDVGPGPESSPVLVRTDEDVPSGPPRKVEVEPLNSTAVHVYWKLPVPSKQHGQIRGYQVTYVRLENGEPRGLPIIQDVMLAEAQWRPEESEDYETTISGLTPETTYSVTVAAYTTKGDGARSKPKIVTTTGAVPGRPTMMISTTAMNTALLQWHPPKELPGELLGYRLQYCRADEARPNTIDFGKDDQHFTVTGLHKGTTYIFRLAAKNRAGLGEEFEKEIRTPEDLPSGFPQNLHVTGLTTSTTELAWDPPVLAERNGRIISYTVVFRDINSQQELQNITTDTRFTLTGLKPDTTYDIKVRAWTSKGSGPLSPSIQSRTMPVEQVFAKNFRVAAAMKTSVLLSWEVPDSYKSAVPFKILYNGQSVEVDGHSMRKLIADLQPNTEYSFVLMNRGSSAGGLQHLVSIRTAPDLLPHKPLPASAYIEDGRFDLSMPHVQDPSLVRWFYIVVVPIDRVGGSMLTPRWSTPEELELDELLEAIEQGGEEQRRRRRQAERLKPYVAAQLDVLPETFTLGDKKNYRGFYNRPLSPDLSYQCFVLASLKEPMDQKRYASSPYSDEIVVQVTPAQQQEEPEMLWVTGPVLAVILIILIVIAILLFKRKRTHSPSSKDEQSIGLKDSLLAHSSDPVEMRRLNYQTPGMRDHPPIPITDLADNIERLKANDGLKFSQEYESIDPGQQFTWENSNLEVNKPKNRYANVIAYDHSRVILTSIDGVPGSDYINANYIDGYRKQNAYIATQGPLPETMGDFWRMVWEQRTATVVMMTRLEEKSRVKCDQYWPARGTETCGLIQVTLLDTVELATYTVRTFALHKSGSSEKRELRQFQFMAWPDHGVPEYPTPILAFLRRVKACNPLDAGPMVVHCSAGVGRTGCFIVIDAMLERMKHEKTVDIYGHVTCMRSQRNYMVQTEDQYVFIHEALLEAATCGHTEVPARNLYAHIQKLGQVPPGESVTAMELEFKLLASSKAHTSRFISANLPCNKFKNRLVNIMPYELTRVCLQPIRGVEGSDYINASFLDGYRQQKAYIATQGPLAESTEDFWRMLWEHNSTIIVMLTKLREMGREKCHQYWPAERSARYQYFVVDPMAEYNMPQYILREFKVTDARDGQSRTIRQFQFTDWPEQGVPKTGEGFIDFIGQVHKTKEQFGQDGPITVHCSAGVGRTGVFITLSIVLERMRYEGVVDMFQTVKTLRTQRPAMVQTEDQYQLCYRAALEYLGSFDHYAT
Summary of the method: (§3)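 Selectivity assays run in the same system as PTP1B. Enzyme and inhibitor preincubated 3 min at 4 °C, then the reaction started by adding substrate. OMFP used as substrate for SHP1, SHP2 and LAR. IC50 derived by Hill-equation fit of percent inhibition against inhibitor concentration.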

[16] = molecular target: T3, Tyrosine-protein phosphatase non-receptor type 11 (Homo sapiens, UniProt Q06124); assay: Inhibition of SHP2 using OMFP as substrate after 3 mins; summary of the method: as §3
T3 sequence (Q06124 whole entry): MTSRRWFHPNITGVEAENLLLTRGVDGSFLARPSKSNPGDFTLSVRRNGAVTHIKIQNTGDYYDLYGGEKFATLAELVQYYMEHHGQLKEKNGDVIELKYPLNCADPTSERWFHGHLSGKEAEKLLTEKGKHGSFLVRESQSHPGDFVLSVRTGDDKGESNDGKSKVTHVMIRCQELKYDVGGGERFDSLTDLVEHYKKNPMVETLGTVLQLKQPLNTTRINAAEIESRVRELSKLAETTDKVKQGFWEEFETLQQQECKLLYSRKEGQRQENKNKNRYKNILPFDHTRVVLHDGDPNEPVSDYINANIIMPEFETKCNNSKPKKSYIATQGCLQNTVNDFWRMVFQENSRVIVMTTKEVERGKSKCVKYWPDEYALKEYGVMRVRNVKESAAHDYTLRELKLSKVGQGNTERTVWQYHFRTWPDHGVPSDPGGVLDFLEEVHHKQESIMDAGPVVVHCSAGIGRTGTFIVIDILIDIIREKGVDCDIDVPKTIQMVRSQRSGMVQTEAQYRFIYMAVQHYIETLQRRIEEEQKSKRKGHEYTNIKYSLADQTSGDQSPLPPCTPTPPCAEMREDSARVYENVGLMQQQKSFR

Homo sapiens [17] = species on record: Homo sapiens; assay: Selectivity ratio of IC50 for TCPTP to IC50 for GST-tagged human recombinant PTB1B
Homo sapiens [18] = species on record: Homo sapiens; assay: Selectivity ratio of IC50 for SHP2 to IC50 for GST-tagged human recombinant PTB1B
[19] = molecular target: Tyrosine-protein phosphatase non-receptor type 6 (Homo sapiens, UniProt P29350); assay: Inhibition of SHP1 using OMFP as substrate after 3 mins; summary of the method: as §3
Sequence of Tyrosine-protein phosphatase non-receptor type 6 (P29350 whole entry): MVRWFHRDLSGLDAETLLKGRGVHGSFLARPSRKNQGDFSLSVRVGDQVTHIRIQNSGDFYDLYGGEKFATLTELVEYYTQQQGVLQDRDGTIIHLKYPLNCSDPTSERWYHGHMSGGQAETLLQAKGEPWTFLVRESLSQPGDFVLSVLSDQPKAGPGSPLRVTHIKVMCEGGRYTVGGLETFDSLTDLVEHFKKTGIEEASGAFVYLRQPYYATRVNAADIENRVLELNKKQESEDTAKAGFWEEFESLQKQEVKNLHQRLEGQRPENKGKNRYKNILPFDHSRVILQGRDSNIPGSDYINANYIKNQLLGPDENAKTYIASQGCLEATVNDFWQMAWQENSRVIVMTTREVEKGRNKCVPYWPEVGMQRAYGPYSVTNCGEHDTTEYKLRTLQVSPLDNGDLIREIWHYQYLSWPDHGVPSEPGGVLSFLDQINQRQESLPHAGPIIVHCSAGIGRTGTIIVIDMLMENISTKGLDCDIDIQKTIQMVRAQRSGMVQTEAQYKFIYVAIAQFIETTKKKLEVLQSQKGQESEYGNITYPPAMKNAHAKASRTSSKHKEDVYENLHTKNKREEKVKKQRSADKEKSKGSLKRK

Mus musculus [20] = assay: Antidyslipidemic activity in C57BL/Ks db/db mouse assessed as reduction of triacylglycerol level at 25 mg/kg, po after 2 weeks (reference value: 1.24 +/- 0.12 mmol/L); format: functional
Mus musculus [21] = assay: Antidyslipidemic activity in C57BL/Ks db/db mouse assessed as reduction of total cholesterol level at 25 mg/kg, po after 2 weeks (reference value: 9.8 +/- 0.7 mmol/L); format: functional
Mus musculus [22] = assay: Antidyslipidemic activity in C57BL/Ks db/db mouse assessed as reduction of total cholesterol level at 25 mg/kg, po after 6 weeks (reference value: 9.2 +/- 1.2 mmol/L); format: functional
Homo sapiens [23] = species on record: Homo sapiens; assay: Selectivity ratio of IC50 for LAR to IC50 for GST-tagged human recombinant PTB1B
[24] = molecular target: T4, Tyrosine-protein phosphatase non-receptor type 2 (Homo sapiens, UniProt P17706); assay: Inhibition of TCPTP after 3 mins; summary of the method: as §3
T4 sequence (P17706 whole entry): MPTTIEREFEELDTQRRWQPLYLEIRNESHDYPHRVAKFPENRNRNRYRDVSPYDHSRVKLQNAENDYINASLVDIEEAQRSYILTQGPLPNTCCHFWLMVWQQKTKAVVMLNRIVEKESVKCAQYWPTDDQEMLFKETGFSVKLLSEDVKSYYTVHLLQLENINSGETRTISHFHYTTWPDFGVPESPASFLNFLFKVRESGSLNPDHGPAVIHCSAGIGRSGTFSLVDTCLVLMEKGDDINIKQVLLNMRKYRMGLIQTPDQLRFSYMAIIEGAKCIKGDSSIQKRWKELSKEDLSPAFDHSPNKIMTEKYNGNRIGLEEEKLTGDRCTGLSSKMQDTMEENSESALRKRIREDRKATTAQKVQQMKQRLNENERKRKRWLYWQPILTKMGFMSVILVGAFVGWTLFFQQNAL

## COc1cc(Cc2c(Br)c(Br)c(OC)c(OC)c2Br)c(Br)c(Br)c1OC
[1]
  inhibition: 49.3%
[2]
  inhibition: 98.7%

## COc1cc(Br)c(C(=O)c2cc(OC)c(OC)c(Br)c2Br)cc1OC
[2]
  inhibition: 37.5%

## Oc1ccc(Cc2ccc(O)c(O)c2)cc1O
[2]
  inhibition: 9.27%

## COc1c(Br)c(Br)c(Cc2c(Br)c(Br)c(OC)c(OC)c2Br)c(Br)c1OC
[1]
  inhibition: 37.9%
[2]
  inhibition: 96.9%

## COc1ccc(Cc2cc(OC)c(OC)cc2Br)cc1OC
[2]
  inhibition: 14.4%

## O=C(c1ccc(O)c(O)c1)c1ccc(O)c(O)c1
[2]
  inhibition: 13.5%

## COc1cc(Br)c(C(=O)c2cc(OC)c(OC)cc2Br)cc1OC
[2]
  inhibition: 33.6%

## COc1c(Br)c(Br)c(C(=O)c2c(Br)c(Br)c(OC)c(OC)c2Br)c(Br)c1OC
[1]
  inhibition: 47.8%
[3]
  IC50: 2020 nM
[2]
  inhibition: 105%

## Oc1cc(Cc2cc(O)c(O)c(Br)c2Br)c(Br)c(Br)c1O
[1]
  inhibition: 38.9%
[3]
  IC50: 2420 nM
[2]
  inhibition: 91.3%

## COc1cc(Cc2cc(OC)c(OC)c(Br)c2Br)c(Br)c(Br)c1OC
[1]
  inhibition: 28.9%
[2]
  inhibition: 60.4%

## CN(CCOc1ccc(CC2SC(=O)NC2=O)cc1)c1ccccn1 (stereo unspecified) [ROSIGLITAZONE]
Mus musculus [4]
  Activity: 48.4%
Mus musculus [5]
  Activity: 2.56%
Mus musculus [6]
  Activity: 1.06 mmol/L
Mus musculus [7]
  Activity: 1.29 mmol/L
Mus musculus [8]
  Activity: 6.5 mmol/L
Mus musculus [9]
  Activity: 7.7 mmol/L

## O=C(c1c(Br)c(O)c(O)c(Br)c1Br)c1c(Br)c(O)c(O)c(Br)c1Br
[1]
  inhibition: 29.2%
[2]
  inhibition: 78.6%

## Oc1c(O)c(Br)c(Cc2c(Br)c(O)c(O)c(Br)c2Br)c(Br)c1Br
Mus musculus [10]
  Activity: Non-toxic
Mus musculus [4]
  Activity: 40.4%
[1]
  inhibition: 86.7%
Mus musculus [11]
  Activity: 33.5%
Mus musculus [5]
  Activity: 3.05%
Mus musculus [6]
  Activity: 1.28 mmol/L
Homo sapiens [12]
  Ratio IC50: > 70
Mus musculus [13]
  Activity: 1.45 mmol/L
Mus musculus [14]
  Activity: 3.05%
Mus musculus [7]
  Activity: 1.51 mmol/L
[15]
  IC50: > 50000 nM
[16]
  IC50: > 50000 nM
Homo sapiens [17]
  Ratio IC50: > 70
Homo sapiens [18]
  Ratio IC50: > 70
[19]
  IC50: > 50000 nM
Mus musculus [8]
  Activity: 7.1 mmol/L
Mus musculus [20]
  Activity: 1.2 mmol/L
Mus musculus [21]
  Activity: 8.3 mmol/L
Mus musculus [22]
  Activity: 9.1 mmol/L
Homo sapiens [23]
  Ratio IC50: > 70
[24]
  IC50: > 50000 nM
[3]
  IC50: 680 nM
[2]
  inhibition: 101%
Mus musculus [9]
  Activity: 8.4 mmol/L

## Oc1cc(Cc2c(Br)c(O)c(O)c(Br)c2Br)c(Br)c(Br)c1O
[1]
  inhibition: 45.3%
[2]
  inhibition: 92.3%

## COc1ccc(C(=O)c2ccc(OC)c(OC)c2)cc1OC
[2]
  inhibition: 2.72%

## COc1ccc(Cc2ccc(OC)c(OC)c2)cc1OC
[2]
  inhibition: 38.4%

## O=C(c1cc(O)c(O)c(Br)c1Br)c1cc(O)c(O)c(Br)c1Br
[2]
  inhibition: 20.3%

## O=C(c1cc(O)c(O)cc1Br)c1cc(O)c(O)cc1Br
[2]
  inhibition: 8.74%

## Oc1cc(Br)c(Cc2cc(O)c(O)c(Br)c2Br)cc1O
[2]
  inhibition: 40.5%

## O=C(c1cc(O)c(O)cc1Br)c1cc(O)c(O)c(Br)c1Br
[2]
  inhibition: 42.7%

## COc1ccc(C(=O)c2cc(OC)c(OC)cc2Br)cc1OC
[2]
  inhibition: 13%

## O=C(c1cc(O)c(O)c(Br)c1Br)c1c(Br)c(O)c(O)c(Br)c1Br
[1]
  inhibition: 72.1%
[3]
  IC50: 2450 nM
[2]
  inhibition: 95.1%

## Oc1cc(Br)c(Cc2cc(O)c(O)cc2Br)cc1O
[2]
  inhibition: 20.9%

## COc1cc(C(=O)c2c(Br)c(Br)c(OC)c(OC)c2Br)c(Br)c(Br)c1OC
[1]
  inhibition: 50.6%
[3]
  IC50: 3260 nM
[2]
  inhibition: 69.8%

## Oc1ccc(Cc2cc(O)c(O)cc2Br)cc1O
[2]
  inhibition: 12.2%

## COc1cc(Br)c(Cc2cc(OC)c(OC)cc2Br)cc1OC
[2]
  inhibition: 33.6%

## COc1cc(C(=O)c2cc(OC)c(OC)c(Br)c2Br)c(Br)c(Br)c1OC
[2]
  inhibition: 21.4%

## COc1cc(Br)c(Cc2cc(OC)c(OC)c(Br)c2Br)cc1OC
[1]
  inhibition: 40.2%
[2]
  inhibition: 52.5%

## O=C(c1ccc(O)c(O)c1)c1cc(O)c(O)cc1Br
[2]
  inhibition: 11.2%
